Test results: ChEMBL document CHEMBL4373677, “The cytotoxic potential of cationic triangulenes against tumour cells” (Medchemcomm, 2019)
Activity calls are given as the source filed them. No cut-off for these calls is given here.

Legend:
[1] = Stability of carbenium ionic form, pKR+ of the compound by spectrophotometric analysis; assay type: physicochemical
How it was run: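 Calibration of molar absorbance at the 330 nm peak, made with the compound in 0.1 M acetic acid, where the alcohol is completely ionised. pKR+ derived from the absorbance relationship in eqn (1).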

HCT-116 [2] = assay: Antiproliferative activity against human HCT116 cells assessed as reduction in cell viability at 10 uM after 4 days by [3H]-thymidine incorporation assay relative to control; assay type: functional
How it was run: (§1)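 MDA-MB-231 and HCT116 cells (ATCC) seeded at 3000 cells/well on tissue-culture-treated plates as monolayers and incubated 3 days. Compound then added for four days. 3H-thymidine pulse of 0.04 µCi/well for 5 h before harvest. Proliferation read as 3H-thymidine incorporation into S-phase DNA. Mean % of untreated cells is reported; IC50 is the concentration giving 50% inhibition.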

MDA-MB-231 [3] = assay: Induction of DNA double strand breaks in human MDA-MB-231 cells assessed as gammaH2AX phosphorylation at 5 uM incubated for 16 hrs by flow cytometry (reference value: 6.1 +/-0.7%); assay type: functional
Calf thymus DNA [4] = assay: Binding affinity to calf thymus DNA assessed as binding constant by emission titration analysis; assay type: nucleic-acid assay; conditions: Bos taurus
MDA-MB-231 [5] = assay: Antiproliferative activity against human MDA-MB-231 cells assessed as reduction in cell viability after 4 days by [3H]-thymidine incorporation assay; assay type: functional, cell-based; how it was run: as §1
MDA-MB-231 [6] = assay: Induction of DNA double strand breaks in human MDA-MB-231 cells assessed as gammaH2AX phosphorylation at 1 uM incubated for 16 hrs by flow cytometry (reference value: 6.1 +/-0.7%); assay type: functional
HCT-116 [7] = assay: Antiproliferative activity against human HCT116 cells cultured as 3D-spheroids assessed as reduction in cell viability after 4 days by [3H]-thymidine incorporation assay; assay type: functional, cell-based
How it was run: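 HCT116 spheroids: 4000 cells/well seeded in ultra-low attachment plates, then centrifuged at 1000 × g for 10 min to start spheroid formation. After 3 days, compounds added for four days. 3H-thymidine (0.08 µCi/well) added 16 h before harvest. Inhibition read as thymidine incorporation relative to untreated cells. IC50 is the concentration giving 50% inhibition.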

HCT-116 [8] = assay: Antiproliferative activity against human HCT116 cells assessed as reduction in cell viability after 4 days by [3H]-thymidine incorporation assay; assay type: functional, cell-based; how it was run: as §1
MDA-MB-231 [9] = assay: Induction of DNA double strand breaks in human MDA-MB-231 cells assessed as gammaH2AX phosphorylation at 10 uM incubated for 16 hrs by flow cytometry (reference value: 6.1 +/-0.7%); assay type: functional
MDA-MB-231 [10] = assay: Antiproliferative activity against human MDA-MB-231 cells assessed as reduction in cell viability at 10 uM after 4 days by [3H]-thymidine incorporation assay relative to control; assay type: functional; how it was run: as §1
MDA-MB-231 [11] = assay: Cell cycle arrest in human MDA-MB-231 cells assessed as accumulation at S-phase at 1 to 10 uM incubated for 16 hrs by flow cytometry; assay type: functional, cell-based
MDA-MB-231 [12] = assay: Antiproliferative activity against human MDA-MB-231 cells assessed as cell viability at 10 uM after 4 days by [3H]-thymidine incorporation assay relative to control; assay type: functional; conditions: read-out: Activity; how it was run: as §1
MDA-MB-231 [13] = assay: Cell cycle arrest in human MDA-MB-231 cells assessed as accumulation at G2 phase at 1 to 10 uM incubated for 16 hrs by flow cytometry; assay type: functional, cell-based
HCT-116 [14] = assay: Antiproliferative activity against human HCT116 cells assessed as cell viability at 10 uM after 4 days by [3H]-thymidine incorporation assay relative to control; assay type: functional; conditions: read-out: Activity; how it was run: as §1
MDA-MB-231 [15] = assay: Cell cycle arrest in human MDA-MB-231 cells assessed as accumulation at G1 phase at 1 to 10 uM incubated for 16 hrs by flow cytometry; assay type: functional, cell-based
Calf thymus DNA [16] = assay: Binding affinity to calf thymus DNA assessed as binding constant at 1 uM incubated for 24 hrs by competitive dialysis technique; assay type: nucleic-acid assay; conditions: Bos taurus
dsDNA = assay: Binding affinity to 12-mer duplex oligonucleotide (unknown origin) assessed as melting temperature at 5 uM in sodium phosphate buffer at pH 7 by UV-VIS spectrophotometry (reference value: 52.8 degC); assay type: nucleic-acid assay
Calf thymus DNA [17] = assay: Binding affinity to calf thymus DNA assessed as binding constant at 25 uM in sodium phosphate buffer solution at pH 7 by UV-Visible spectrophotometry; assay type: nucleic-acid assay; conditions: Bos taurus
[18] = Dissociation constant, pKa of the compound; assay type: physicochemical
MDA-MB-231 [19] = assay: Cell cycle arrest in human MDA-MB-231 cells assessed as accumulation at S-phase at 1 uM incubated for 16 hrs by flow cytometry; assay type: functional, cell-based
How it was run: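 Cells seeded at 106 per well in 6-well plates, exposed to compound for 16 h, harvested, washed, blocked in 1% FCS/PBS. Stained with anti-γH2AX (phospho-Ser139, 1:500, 2 h, room temperature), then Alexa 488 anti-mouse Fab (1:400, 1 h, room temperature, dark). Counterstained with RNase (1 µg/mL) plus propidium iodide (10 µg/mL) for 30 min. Cell-cycle profiles read by flow cytometry.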

Structure (SMILES) | pKR+ [1] | inhibition (HCT-116 [2]) | Activity (MDA-MB-231 [3]) [%] | IC50 (MDA-MB-231 [5]) [nM] | Activity (MDA-MB-231 [6]) [%] | IC50 (HCT-116 [7]) [nM] | IC50 (HCT-116 [8]) [nM] | Activity (MDA-MB-231 [9]) [%] | inhibition (MDA-MB-231 [10]) | also measured
CCCCn1c2cccc3c2[c+]2c4c1cccc4n(CCCC)c1cccc(c12)n3CCCC.F[B-](F)(F)F | 23.7 | Active | – | – | – | – | – | – | – | –
CCCn1c2cccc3oc4cccc5oc6cccc1c6[c+](c45)c32 | 14.5 | Active | 30.6 | 87.5 | 12.9 | 38 | 256 to 321 | 27.8 | Active | Kb (Calf thymus DNA [4]): 8.1 ×10⁶ /M
c1cc2oc3cccc4oc5cccc6oc(c1)c2[c+](c34)c65 | 9.1 | – | 57.5 | 448 | 8.8 | > 1000 | 708 | 43.6 | – | Activity (MDA-MB-231 [11]): inactive; viability at 10 µM (MDA-MB-231 [12]): < 1%; Activity (MDA-MB-231 [13]): Active; viability at 10 µM (HCT-116 [14]): < 1%; Activity (MDA-MB-231 [15]): Active; Kb (Calf thymus DNA [16]): 4.1 ×10⁴ /M; Tm (dsDNA): 57.3 °C; Kb (Calf thymus DNA [17]): 4.1 ×10⁴ /M
c1cc2[nH]c3cccc4oc5cccc6oc(c1)c2[c+](c34)c65 | – | – | – | – | – | – | – | – | – | inhibition at 10 µM (MDA-MB-231 [10]): 12 to 25%; pKa [18]: 5.7; inhibition at 10 µM (HCT-116 [2]): 12 to 25%
CCCn1c2cccc3oc4cccc5c4[c+](c32)c2c1cccc2n5CCC | 19.4 | Active | 1.3 | 77.5 | 13.6 | 21 | 106 to 111 | 2.4 | Active | –
CC[C@@]1(O)C(=O)OCc2c1cc1n(c2=O)Cc2cc3ccccc3nc2-1 [CAMPTOTHECIN] | – | – | – | 28.4 | 73.6 | – | 8.5 | – | – | Activity (MDA-MB-231 [19]): Active
